What all share (type): functional
One test deals with UACC-62. Description: Growth inhibition of human UACC62 cells assessed as growth percentage at 10 uM incubated for 48 hrs by sulforhodamine B assay relative to control. To be noted: UACC-62, 48 h, read-out: Activity. Put shortly:
(§1)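 NCI-60 single-dose screen. Cells were grown in RPMI 1640 with 5% FBS and 2 mM L-glutamine and plated at 5,000–40,000 cells/well. After an overnight preincubation at 37 °C in 5% CO2, compound was added at a final 10 µM from a DMSO stock, with DMSO/PBS controls. After 48 h, cells were TCA-fixed and stained with 0.4% SRB, and absorbance was read at 515 nm. Growth is given as a percentage of untreated control.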
(In general: In SRB staining, fixed cells bind dye roughly in proportion to their protein.)

A further test deals with U-251. The test can be described thus: Growth inhibition of human U251 cells assessed as growth percentage at 10 uM incubated for 48 hrs by sulforhodamine B assay relative to control. To be noted: U-251, 48 h, read-out: Activity. In short, it runs like this: as §1
The next test has as its system NCI-H522. Description: Growth inhibition of human NCI-H522 cells assessed as growth percentage at 10 uM incubated for 48 hrs by sulforhodamine B assay relative to control. The note with it: NCI-H522, 48 h, read-out: Activity. Put shortly: (§2)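 NCI-60 one-dose screen. Cells in RPMI 1640 with 5% FBS and 2 mM L-glutamine, seeded at 5,000–40,000 cells/well according to doubling time, and preincubated overnight at 37 °C, 5% CO2. A time-zero plate was TCA-fixed at drug addition. Compound from DMSO stock, final 10 µM, 48 h; DMSO vehicle controls. Fixation with TCA, 10% final (16% for suspension cells). SRB stain, Tris solubilization, A515. Result given as % growth versus untreated cells.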

The next test concerns HT-29. The test can be described thus: Growth inhibition of human HT-29 cells assessed as growth percentage at 10 uM incubated for 48 hrs by sulforhodamine B assay relative to control. To be noted: HT-29, 48 h, read-out: Activity. In short, it runs like this: as §2
A further test relates to SK-OV-3. The test can be described thus: Growth inhibition of human SKOV3 cells assessed as growth percentage at 10 uM incubated for 48 hrs by sulforhodamine B assay relative to control. To be noted: SK-OV-3, 48 h, read-out: Activity. Put shortly:
as §1

The subject of a further test is ACHN. Description: Growth inhibition of human ACHN cells assessed as growth percentage at 10 uM incubated for 48 hrs by sulforhodamine B assay relative to control. The note with it: read-out: Activity. In short, it runs like this:
(§3)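 NCI-60 one-dose screen: cells in RPMI 1640 with 5% FBS and 2 mM L-glutamine, plated at 5,000–40,000 cells/well and preincubated 24 h at 37 °C, 5% CO2. Compound is added from a DMSO stock to a final 10 µM and incubated 48 h. Cells are TCA-fixed and stained with sulforhodamine B, read at 515 nm. Output is % growth versus untreated control, with a time-zero plate.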

The test system of another test is OVCAR-4. The test can be described thus: Growth inhibition of human OVCAR4 cells assessed as growth percentage at 10 uM incubated for 48 hrs by sulforhodamine B assay relative to control. The note with it: OVCAR-4, 48 h, read-out: Activity. In short, it runs like this: as §2
The next test deals with NCI-H322M. Description: Growth inhibition of human NCI-H322M cells assessed as growth percentage at 10 uM incubated for 48 hrs by sulforhodamine B assay relative to control. The note with it: read-out: Activity. In short, it runs like this: as §2
The test system of the next test is SNB-19. Description: Growth inhibition of human SNB19 cells assessed as growth percentage at 10 uM incubated for 48 hrs by sulforhodamine B assay relative to control. The note with it: SNB-19, 48 h, read-out: Activity. In short, it runs like this: as §1
The test system of the next test is NCI-H460. Description: Growth inhibition of human NCI-H460 cells assessed as growth percentage at 10 uM incubated for 48 hrs by sulforhodamine B assay relative to control. To be noted: NCI-H460, 48 h, read-out: Activity. In short, it runs like this:
as §2

Another test concerns PC-3. The test can be described thus: Growth inhibition of human PC3 cells assessed as growth percentage at 10 uM incubated for 48 hrs by sulforhodamine B assay relative to control. To be noted: PC-3, 48 h, read-out: Activity. Put shortly: as §1
For the next test, the system named is BT-549. Description: Growth inhibition of human BT549 cells assessed as growth percentage at 10 uM incubated for 48 hrs by sulforhodamine B assay relative to control. To be noted: BT-549, 48 h, read-out: Activity. In short, it runs like this: as §3
The subject of another test is SK-MEL-28. The test can be described thus: Growth inhibition of human SK-MEL-28 cells assessed as growth percentage at 10 uM incubated for 48 hrs by sulforhodamine B assay relative to control. To be noted: SK-MEL-28, 48 h, read-out: Activity. In short, it runs like this:
as §1

A further test concerns LOX IMVI. Description: Growth inhibition of human LOXIMVI cells assessed as growth percentage at 10 uM incubated for 48 hrs by sulforhodamine B assay relative to control. To be noted: read-out: Activity. In short, it runs like this:
as §2

Another test relates to Hs-578T. Description: Growth inhibition of human Hs 578T cells assessed as growth percentage at 10 uM incubated for 48 hrs by sulforhodamine B assay relative to control. The note with it: read-out: Activity. Put shortly: as §2
Another test deals with RPMI-8226. Description: Growth inhibition of human RPMI8226 cells assessed as growth percentage at 10 uM incubated for 48 hrs by sulforhodamine B assay relative to control. To be noted: RPMI-8226, 48 h, read-out: Activity. In short, it runs like this: as §1
In a further test the test system is OVCAR-3. The test can be described thus: Growth inhibition of human OVCAR3 cells assessed as growth percentage at 10 uM incubated for 48 hrs by sulforhodamine B assay relative to control. The note with it: OVCAR-3, 48 h, read-out: Activity. In short, it runs like this:
as §2

The subject of the next test is A498. Description: Growth inhibition of human A498 cells assessed as growth percentage at 10 uM incubated for 48 hrs by sulforhodamine B assay relative to control. The note with it: A498, 48 h, read-out: Activity. Put shortly:
as §3

A further test deals with SR. The test can be described thus: Growth inhibition of human SR cells assessed as growth percentage at 10 uM incubated for 48 hrs by sulforhodamine B assay relative to control. The note with it: read-out: Activity. Put shortly: as §1
Another test concerns HCT-116. The test can be described thus: Growth inhibition of human HCT116 cells assessed as growth percentage at 10 uM incubated for 48 hrs by sulforhodamine B assay relative to control. The note with it: HCT-116, 48 h, read-out: Activity. Put shortly: as §3
For the next test, the system named is MDA-MB-231. The test can be described thus: Growth inhibition of human MDA-MB-231 cells assessed as growth percentage at 10 uM incubated for 48 hrs by sulforhodamine B assay relative to control. The note with it: MDA-MB-231, 48 h, read-out: Activity. In short, it runs like this:
as §2

The test system of a further test is DU-145. Description: Growth inhibition of human DU145 cells assessed as growth percentage at 10 uM incubated for 48 hrs by sulforhodamine B assay relative to control. The note with it: DU-145, 48 h, read-out: Activity. In short, it runs like this:
as §3

The test system of another test is HL-60(TB). The test can be described thus: Growth inhibition of human HL-60(TB) cells assessed as growth percentage at 10 uM incubated for 48 hrs by sulforhodamine B assay relative to control. To be noted: HL-60, 48 h, read-out: Activity. Put shortly: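 NCI-60 single-dose screen. Cells in RPMI 1640 with 5% FBS and 2 mM L-glutamine are plated at 5,000–40,000 cells/well and preincubated overnight at 37 °C, 5% CO2. Compound is added from a DMSO stock at 10 µM final for 48 h. Cells are TCA-fixed (suspension cells 16% final) and stained with SRB. Absorbance is read at 515 nm, and percentage growth is calculated against untreated controls with a time-zero plate.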

The next test deals with SK-MEL-5. The test can be described thus: Growth inhibition of human SK-MEL-5 cells assessed as growth percentage at 10 uM incubated for 48 hrs by sulforhodamine B assay relative to control. To be noted: SK-MEL-5, 48 h, read-out: Activity. In short, it runs like this: as §1

SMILES strings stand for the structures.

Consider `COCCOC(=O)C1=C(C)NC(=S)NC1c1ccc2c(c1)OCO2` (racemic), for which the growth at 10 µM with UACC-62 stood at 102%; with U-251, 104%; in the test on NCI-H522 it was 94.3%; in the test with HT-29, 96.7%; in the test with SK-OV-3 it was 103%; in the test on ACHN it was 106%. Besides, the growth at 10 µM is 103% in the test with OVCAR-4; 101% in the test on NCI-H322M; 100% with SNB-19; 112% with NCI-H460; 95.7% with PC-3; 109% in the test on BT-549. Moreover, the growth at 10 µM in the test on SK-MEL-28 turned out to be 114%; with LOX IMVI, 101%; with Hs-578T, 104%; with RPMI-8226 it was 105%; with OVCAR-3, 111%; with A498, 96.1%. For the same compound, the growth at 10 µM came to 95.5% in the test with SR; 103% in the test with HCT-116; 105% in the test on MDA-MB-231; 108% with DU-145; 92.1% with HL-60(TB); 97.6% with SK-MEL-5.

For the origin of these results see ChEMBL document CHEMBL4406880, “Design, synthesis, and bioactivity of dihydropyrimidine derivatives as kinesin spindle protein inhibitors” (Bioorg Med Chem, 2019).
